{"data": "Experimental data of several laboratories", "CTSL": "Procathepsin L (CTSL, Homo sapiens, UniProt P07711)", "XDH": "Xanthine dehydrogenase/oxidase (XDH, Bos taurus, UniProt P80457)", "note": "Protocols differ between the studies behind these lines."}
{"Compound": "Cn1cc(-c2cc(F)cc(N3CCn4c(cc5c4CCCC5)C3=O)c2CO)cc(Nc2ccc(N3CCN(C4COC4)CC3)cn2)c1=O", "target": "Mitogen-activated protein kinase kinase kinase kinase 5 (MAP4K5, Homo sapiens, UniProt Q9Y4K4)", "assay": "enzyme activity, inhibitor", "conditions": "0.1 µM", "inhibition": "3%"}
{"Compound": "CC[C@H](NC(=O)OCc1ccccc1)C(=O)N[C@H](C(=O)N[C@@H](Cc1ccccc1)C(=O)N(C)N(C#N)CCC(N)=O)C(C)(C)C", "target": "CTSL", "assay": "enzyme activity, inhibitor", "conditions": "50 µM", "inhibition": "99%"}
{"Compound": "CCOC(=O)c1ccc(OC(=O)CCCCCNC(=N)N)cc1", "target": "CTSL", "assay": "enzyme activity, inhibitor", "conditions": "10 µM", "inhibition": "0%"}
{"Compound": "COc1cc(Nc2ncc(F)c(Nc3ccc4c(n3)NC(=O)C(C)(C)O4)n2)cc(OC)c1OC", "target": "5'-AMP-activated protein kinase catalytic subunit alpha-1 (PRKAA1, Homo sapiens, UniProt Q13131)", "assay": "binding, competition with immobilised ligand", "conditions": "10 µM", "inhibition": "74%"}
{"Compound": "C#Cc1n[nH]c2c(-c3cn([C@@H](C)c4ccccc4)c(=O)[nH]c3=O)cc(F)cc12", "target": "Protein kinase C theta type (PRKCQ, Homo sapiens, UniProt Q04759)", "assay": "enzyme activity, inhibitor", "conditions": "0.1 µM", "inhibition": "10.2%"}
{"Compound": "CC(C)C[C@H](NC(=O)[C@H]1O[C@@H]1C(=O)O)C(=O)NCCCCN=C(N)N", "target": "CTSL", "assay": "enzyme activity, inhibitor", "conditions": "5 nM", "inhibition": "39%"}
{"Compound": "CN(C(=O)[C@H](Cc1ccccc1)NC(=O)[C@@H](NC(=O)OCc1ccccc1)C(C)(C)C)N(C#N)CCC(N)=O", "target": "CTSL", "assay": "enzyme activity, inhibitor", "conditions": "50 µM", "inhibition": "99%"}
{"Compound": "Cn1cc(-c2cccc(N3CCc4c(sc5c4CC(C)(C)C5)C3=O)c2CO)cc(Nc2ccncn2)c1=O", "target": "Platelet-derived growth factor receptor alpha (PDGFRA, Homo sapiens, UniProt P16234)", "assay": "enzyme activity, inhibitor", "conditions": "1 µM", "inhibition": "5%"}
{"Compound": "C#Cc1n[nH]c2c(-c3cn([C@@H](C)c4ccccn4)c(=O)[nH]c3=O)cc(F)cc12", "target": "Phosphatidylinositol 4-kinase beta (PI4KB, Homo sapiens, UniProt Q9UBF8)", "assay": "enzyme activity, inhibitor", "conditions": "0.1 µM", "inhibition": "9.3%"}
{"Compound": "C[C@H](C(=O)N[C@H]1COc2ccccc2[C@@H]1S(C)(=O)=O)c1ccc(F)cc1", "target": "XDH", "assay": "enzyme activity, inhibitor", "conditions": "10 µM", "inhibition": "10%"}
{"Compound": "CC[C@H](NC(=O)OCc1ccccc1)C(=O)N[C@H](C(=O)N[C@@H](CC(C)C)C(=O)N(C)N(C#N)CCC(N)=O)C(C)(C)C", "target": "CTSL", "assay": "enzyme activity, inhibitor", "conditions": "50 µM", "inhibition": "100%"}
{"Compound": "NC(=O)Cc1ccccc1", "target": "XDH", "assay": "enzyme activity, inhibitor, absorbance", "conditions": "100 µg/mL", "inhibition": "7.3%"}
